# Screening data as filed in PubChem BioAssay.
# An excerpt weighted towards active compounds, which were near 2.6% of everything screened.
# INS-1E GSIS act – GLuc luminescence reporter in INS-1E cells, primary screen for activators of glucose-dependent secretion of insulin. INS-1E GLuc reporter insulin secretion, 2-3 h. activation, % at 16.6 µM. 370,000 tested, 0.61% active;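 active = lowest replicate activation of at least 40%, so every replicate reaches that level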;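 note: 0% = median of neutral control wells and 100% = median of IBMX positive control wells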
# DENV2 CPE rescue – inhibitors of DENV2 cytopathic effect, primary screen, cell-based, plate reader, single concentration; DENV2-infected cells, cytopathic effect rescue; CPE inhibition, % at 9.99 µM; 350,000 tested, 1.7% active; in the data active = CPE inhibition above about 20%, passing the limit was not always enough; inconclusive = no clear call, values can overlap the other calls; tested in BHK-21 cells;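 note: 0% = median of neutral control wells and 100% = median of positive control wells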
# E-sel inducer – E-selectin induction in HUVECs, primary screen, imaging, HUVEC, immunofluorescence imaging, single point. P16581. normalized: neutral wells 0, TNF-alpha wells 100. activation, % at 7.58 µM. 260,000 tested, 0.37% active. AID 686992, 2013;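 active = mean E-selectin-positive cell signal at least 10% of the positive control, reached in at least 60% of replicates, without over 20% cell loss; inconclusive = no rule given, readout overlaps actives, possibly toxicity-flagged; inactive = the rest, including those meeting only one limit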
# Target sequence (P16581 whole entry, looked up): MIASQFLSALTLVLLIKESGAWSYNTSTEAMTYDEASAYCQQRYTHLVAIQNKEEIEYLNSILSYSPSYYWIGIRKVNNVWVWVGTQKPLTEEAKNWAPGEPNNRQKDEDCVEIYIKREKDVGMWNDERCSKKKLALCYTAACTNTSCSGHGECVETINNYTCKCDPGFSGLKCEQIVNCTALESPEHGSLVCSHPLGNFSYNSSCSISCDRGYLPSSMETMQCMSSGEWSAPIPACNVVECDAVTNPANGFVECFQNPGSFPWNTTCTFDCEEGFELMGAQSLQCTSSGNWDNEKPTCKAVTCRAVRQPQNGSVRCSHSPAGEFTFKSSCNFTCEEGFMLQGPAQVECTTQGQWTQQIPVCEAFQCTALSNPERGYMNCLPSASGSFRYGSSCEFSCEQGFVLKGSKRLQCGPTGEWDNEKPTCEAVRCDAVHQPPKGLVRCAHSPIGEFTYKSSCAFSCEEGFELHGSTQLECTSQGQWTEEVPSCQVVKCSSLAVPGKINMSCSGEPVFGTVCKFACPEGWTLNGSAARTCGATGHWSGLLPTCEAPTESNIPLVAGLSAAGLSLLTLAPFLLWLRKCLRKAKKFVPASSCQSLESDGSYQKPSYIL
#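 Test system – human umbilical vein endothelial cells (HUVEC), E-selectin induction · Input – 3,000 HUVEC seeded per well · Buffer or medium – EGM-2, gelatin · Compound dosing – single-point compound dose · Detection – immunofluorescence imaging · Measure – percent E-selectin-positive cells · Controls – TNF-alpha high, DMSO low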
# CFTR F508del cor – F508del CFTR correction, initial screen, CFBE line, single point; CFBE cells, YFP halide quenching; stimulated with forskolin plus potentiator P3; % fluorescence drop versus neutral controls; activity (quench increase), % at 7.58 µM; 350,000 tested, 0.36% active; AID 720511, 2013;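 active = mean added fluorescence quench of at least 8% versus neutral control, with both replicates also reaching 8%; inconclusive = only one of the mean or replicate conditions met; inactive = mean below 8% and not both replicates reaching 8%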;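 note: cells transiently co-express mutant CFTR-F508del with the halide-sensitive YFP; corrector assay measuring rescue of mutant channel to the surface after 24 h compound exposure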
# ERAP1 HTS inh – human ERAP1 aminopeptidase inhibitors, primary screen, biochemical, single point, plate reader. recombinant ERAP1, Leu-AMC fluorescence, 60 min. Endoplasmic reticulum aminopeptidase 1 (Homo sapiens), Q9NZ08. 340,000 tested, 0.15% active. inhibition, % at 10.7 µM;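 active = mean replicate inhibition of at least 30%, or all replicates individually reaching that 30% level; inactive = mean below 30% and not every replicate reaching it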;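 note: 0% = neutral control wells and 100% = L-leucinethiol positive control wells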
# miR-122 sensor – miR-122 Renilla sensor signal increase in Huh7, primary screen, miR-122 inhibitor project, cell-based, single point, plate reader. Huh7 miR-122 Renilla luciferase sensor, 48 h; neutral wells = 0, positive control = 100. activation (reporter increase), % at 12.5 µM. 340,000 tested, 0.3% active. AID 602342, 2012;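 active = mean replicate activation score at least 90 and every replicate individually at or above 90; inconclusive = only one of the two criteria met; inactive = neither criterion met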;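 note: higher luciferase means less miR-122 activity so hits act as miR-122 inhibitors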
# Starred values were filed as active, the others as inactive; ? = inconclusive; / = no result shown; [ ] = another dose, or the depositor's remark.
SMILES,INS-1E GSIS act,DENV2 CPE rescue,E-sel inducer,CFTR F508del cor,ERAP1 HTS inh,miR-122 sensor
C[C@@H]1CN([C@H](C)CO)C(=O)Cc2cc(NC(=O)C3CC3)ccc2O[C@H]1CN(C)C(=O)Nc1cccc2ccccc12,3.5,19.4,0.0,-3.3,0.4,-0.8[16.7 µM]
Cc1noc(C)c1NC(=O)Nc1ccc2c(c1)C(=O)N([C@@H](C)CO)C[C@H](C)[C@@H](CN(C)C(=O)NC1CCCCC1)OCCCC[C@H](C)O2,-1.2,21.2*,0.3,-0.9,3.0,-0.9[16.7 µM]
CCC(=O)N1CC2(C1)[C@H](c1ccccc1)[C@@H](CO)N2C(=O)NC(C)C,1.2,29.1*,0.0,-1.4,3.5,/
Cc1ccc(S(=O)(=O)Nc2cccc3c2O[C@@H](CN(C)C(=O)NC(C)C)[C@@H](C)CN([C@H](C)CO)C3=O)cc1,-8.0,43.3*,1.1,2.3,-1.4,-3.4[16.7 µM]
Cc1cccc(C)c1NC(=S)NC(C)CCc1ccccc1 (stereo unspecified),-14.3,46.9*,/,3.2,2.1,100.4*
CCc1ccc(-c2c(C)sc(NC(=O)C3CCC3)c2C#N)cc1,139.2*,/,6.2,/,/,3.7
CC1CCCN(C(=O)c2ccc(S(=O)(=O)Nc3ccccc3Cl)cc2)C1 (stereo unspecified),-7.8,83.3*,1.3,-1.4,0.6,0.8
CC(=O)Nc1cc(-c2cccc(C(=O)NCCN(C)C)c2)cn2c(-c3cccc(C(F)(F)F)c3)cnc12,169.8*,8.7,0.7,-1.4,8.2,-23.4
CCNC(=S)N1CCn2c(nc3ccccc32)C1,-4.4,/,/,/,/,-9.8
COc1ccc(C)cc1NC(=O)C(c1ccccc1)N1CCN(CC(=O)N2CCOCC2)CC1 (stereo unspecified),-7.3,28.0*,0.1,-0.3,2.8,0.5
Cc1nc2ccc3nc(NC(=O)c4ccc5c(c4)OCCO5)sc3c2s1,37.8,/,/,/,/,0.2
COc1cc(S(=O)(=O)NC2CCCCC2)c(C)cc1C,-2.7,/,/,-0.1,-4.1,163.1*
COC(=O)C1=C(C)N(Cc2ccc(C(F)(F)F)cc2)C(=NCc2ccccc2)NC1c1cccc(C(F)(F)F)c1 (stereo unspecified),158.3*,-0.5,-0.3,-3.6,-2.2,/
O=C(NCc1ccccn1)C(=O)C1C(=O)Nc2ccccc21 (stereo unspecified),5.5,-3.4,/,1.2,1.9,/
COc1ccc(NC(=O)C(=O)NCC(c2ccco2)N2CCc3ccccc32)cc1 (stereo unspecified),/,/,/,/,/,-2.5
CO[C@H]1CN(C)C(=O)c2ccc(NC(=O)C3CC3)cc2OC[C@H](C)N(C(=O)NC(C)C)C[C@@H]1C,3.4,1.7,0.0,0.0,2.2,/
COC(=O)[C@]1(Cc2ccccc2)N[C@H](CN(C)C(C)=O)[C@@H]2C(=O)N(C)C(=O)[C@@H]21,21.3,22.5*,0.2,-4.7,2.0,/
CNC[C@@H]1Oc2ccc(NS(=O)(=O)c3ccc(F)cc3)cc2CC(=O)N([C@H](C)CO)C[C@H]1C,21.8,?,-1.7,-5.2,1.9,11.9[16.7 µM]
COc1cc(S(=O)(=O)NC2CCCC2)c(OC)cc1Cl,4.3,/,/,/,/,293.1*
C[C@H]1CN([C@@H](C)CO)S(=O)(=O)c2ccc(C#CC3(O)CCCC3)cc2O[C@@H]1CN(C)C(=O)Nc1ccccc1,-10.4,3.9,0.4,1.4,0.8,30.0[16.7 µM]
Cc1noc(C)c1NC(=O)N(C)C[C@H]1OCCCC[C@@H](C)Oc2ccc(NS(=O)(=O)c3cccs3)cc2C(=O)N([C@@H](C)CO)C[C@@H]1C,12.8,-5.9,0.8,-2.5,-1.1,6.2[16.7 µM]
CCC(=O)N[C@@H]1CC[C@@H](CC(=O)OC)O[C@@H]1CO,-0.8,-2.5,-0.3,-0.8,-2.8,-2.9[16.7 µM]
CCn1c(SCC(=O)Nc2cc(C)ccc2C)nc2c(c1=O)SC(C)C2 (stereo unspecified),2.0,0.6,0.4,0.9,-1.0,-1.7
CCOC(=O)/C(=C/C=C1\Sc2ccccc2N1CC)C(C)=O,/,/,/,/,/,-21.5
COc1ccc(NC(=O)Nc2ccc3c(c2)C(=O)N([C@H](C)CO)C[C@@H](C)[C@@H](CN(C)C(=O)Nc2ccc(F)cc2)O3)cc1,6.6,2.8,-0.1,3.3,-0.1,12.3[16.7 µM]
SMILES,INS-1E GSIS act,DENV2 CPE rescue,E-sel inducer,CFTR F508del cor,ERAP1 HTS inh,miR-122 sensor
Cc1cc(Cn2nc(C(=O)NCC3CC3)cc2-c2ccccc2)on1,-6.4,21.6*,1.3,2.0,-8.2,3.5
Cc1cccc(C)c1OCC(O)Cn1ccnc1C (stereo unspecified),-25.9,40.2*,-1.0,3.6,1.9,-5.6
COC(=O)[C@H]1[C@H](CO)[C@H]2Cn3c(ccc(C4=CCCCC4)c3=O)[C@H]2N1Cc1cccnc1,11.1,25.7*,-0.4,-2.2,0.0,/
Cc1noc(C)c1S(=O)(=O)Nc1cccc2c1O[C@H](CN(C)S(C)(=O)=O)[C@H](C)CN([C@H](C)CO)C2=O,8.3,-1.7,-13.4,1.3,-1.5,3.9[16.7 µM]
CCOC(=O)c1oc2ccc(S(=O)(=O)n3nc(-c4ccc(Cl)cc4)cc3N)cc2c1C,/,-0.8,0.0,-1.5,0.9,2.4
C=CCN1C(=O)CSc2ccc(C(=O)OCC)cc21,68.6*,/,/,/,/,-4.6
Cc1ccc(S(=O)(=O)NCC[C@H]2CC[C@@H](NC(=O)Nc3ccccc3F)[C@H](CO)O2)cc1,-3.9,20.4*,-0.9,-1.1,2.5,/
O=C(/C=C/c1ccccc1)NC(=S)Nc1ccc(N2CCOCC2)c(Cl)c1,-0.8,12.8,0.3,2.6,1.2,4.3
CO[C@H]1CN(C)C(=O)c2cc(NC(=O)c3ccc4c(c3)OCO4)ccc2OC[C@H](C)N(CCC(F)(F)F)C[C@@H]1C,-10.2,22.6*,-0.3,0.5,2.1,/
C[C@H]1CN([C@@H](C)CO)C(=O)CCCn2cc(nn2)CO[C@@H]1CN(C)S(=O)(=O)c1ccccc1,25.9,1.5,-0.1,-0.4,-0.6,-1.5[16.7 µM]
COC(=O)C1=C(C)N(Cc2ccc(C(F)(F)F)cc2)C(=NCc2ccccc2)NC1c1ccc(C(F)(F)F)cc1 (stereo unspecified),459.6*,-4.7,-0.5,5.6,-0.9,/
Cc1ccc(-n2ncc3c(=O)[nH]c(SC(C)C)nc32)cc1,10.5,11.6,128.4*,-2.0,-6.2,-1.2
O=C(NCC[C@H]1CC[C@H](NC(=O)C2CCCC2)[C@@H](CO)O1)c1ccc(F)cc1,9.1,29.4*,-1.1,-1.2,-1.8,7.3[16.7 µM]
COC(=O)CNc1cc(S(=O)(=O)N2CCCCC2)ccc1Oc1ccc(C(=O)OC)cc1,-19.9,?,-0.1,8.7*,1.0,0.0
